Measured values: ChEMBL document CHEMBL4038284, “Synthesis of novel quinoline-based 4,5-dihydro-1H-pyrazoles as potential anticancer, antifungal, antibacterial and antiprotozoal agents” (Eur J Med Chem, 2017)
≈ marks a conversion by molar mass, not a printed value.

How the values were obtained:
Klebsiella pneumoniae [1] = assay: Antibacterial activity against ESBL positive Klebsiella pneumoniae ATCC 700603 after 24 hrs by resazurin dye based microdilution assay; assay type: functional; conditions: Klebsiella pneumoniae, 700603, 24 h
Procedure, shortened: (§1)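 MIC taken as the lowest concentration giving visible inhibition and/or by resazurin (1 mg/mL). Gentamicin was the control. Run in duplicate, repeated at least three times.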

Klebsiella pneumoniae [2] = assay: Antibacterial activity against carbapenemase positive Klebsiella pneumoniae BAA 1705 after 24 hrs by resazurin dye based microdilution assay; assay type: functional; conditions: BAA 1705, 24 h; procedure, shortened: as §1
Leishmania panamensis = assay: Antileshmanial activity against EpiR/GFP fused Leishmania panamensis MHOM/CO/87/UA140 intracellular amastigotes infected in human […] cells after 72 hrs by flow cytometric method; assay type: functional, cell-based; conditions: MHOM/CO/87/UA140, 72 h
Procedure, shortened: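 PMA-treated U-937 cells (3 × 10^5 cells/mL) infected with stationary-phase GFP L. panamensis promastigotes (15:1), 3 h at 34 °C, then washed. After 24 h, compounds added at 50, 12.5, 3.125 and 0.78 µg/mL for 72 h at 37 °C. EC50 by Probit; triplicate, two experiments.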

Candida albicans [3] = assay: Antifungal activity against Candida albicans ATCC 10231 incubated for 48 hrs under dark condition by broth microdilution method; assay type: functional; conditions: ATCC 10231, 48 h
Procedure, shortened: (§2)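 CLSI M27-A3 broth microdilution in RPMI-1640, DMSO ≤1%, compounds at 250-0.98 µg/mL final. Inoculum 1-5 × 10^3 CFU/mL. Incubated 48 h at 30 °C in a moist dark chamber, read at OD405. MIC80 and MIC50 taken from % inhibition dose-response curves (mean ± SEM, triplicate). Amphotericin B was the positive control.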

Cryptococcus neoformans [4] = assay: Antifungal activity against Cryptococcus neoformans ATCC 32264 incubated for 48 hrs under dark condition by broth microdilution method; assay type: functional; conditions: ATCC 32264, 48 h; procedure, shortened: as §2
Candida albicans [5] = assay: Growth inhibition of Candida albicans ATCC 10231 at 250 ug/ml incubated for 48 hrs under dark condition by broth microdilution method relative to control; assay type: functional; conditions: ATCC 10231, 48 h, read-out: GI
Procedure, shortened: (§3)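 CLSI M27-A3 broth microdilution in RPMI-1640, DMSO ≤1%. Inoculum 1-5 × 10^3 CFU/mL. Incubated 48 h at 30 °C, dark. % inhibition = 100 − (OD405 test − sterility control)/(OD405 growth control − sterility control), with growth and sterility control wells. Triplicate.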

Candida albicans [6] = assay: Growth inhibition of Candida albicans ATCC 10231 at 125 ug/ml incubated for 48 hrs under dark condition by broth microdilution method relative to control; assay type: functional; conditions: ATCC 10231, 48 h, read-out: GI; procedure, shortened: as §3
Candida albicans [7] = assay: Growth inhibition of Candida albicans ATCC 10231 at 62.5 ug/ml incubated for 48 hrs under dark condition by broth microdilution method relative to control; assay type: functional; conditions: ATCC 10231, 48 h, read-out: GI; procedure, shortened: as §3
Candida albicans [8] = assay: Growth inhibition of Candida albicans ATCC 10231 at 31.25 ug/ml incubated for 48 hrs under dark condition by broth microdilution method relative to control; assay type: functional; conditions: ATCC 10231, 48 h, read-out: GI; procedure, shortened: as §3
Candida albicans [9] = assay: Growth inhibition of Candida albicans ATCC 10231 at 15.62 ug/ml incubated for 48 hrs under dark condition by broth microdilution method relative to control; assay type: functional; conditions: ATCC 10231, 48 h, read-out: GI; procedure, shortened: as §3
Candida albicans [10] = assay: Growth inhibition of Candida albicans ATCC 10231 at 7.8 ug/ml incubated for 48 hrs under dark condition by broth microdilution method relative to control; assay type: functional; conditions: ATCC 10231, 48 h, read-out: GI; procedure, shortened: as §3
Candida albicans [11] = assay: Growth inhibition of Candida albicans ATCC 10231 at 3.4 ug/ml incubated for 48 hrs under dark condition by broth microdilution method relative to control; assay type: functional; conditions: ATCC 10231, 48 h, read-out: GI
Cryptococcus neoformans [12] = assay: Growth inhibition of Cryptococcus neoformans ATCC 32264 at 250 ug/ml incubated for 48 hrs under dark condition by broth microdilution method relative to control; assay type: functional; conditions: ATCC 32264, 48 h, read-out: GI; procedure, shortened: as §3
Cryptococcus neoformans [13] = assay: Growth inhibition of Cryptococcus neoformans ATCC 32264 at 125 ug/ml incubated for 48 hrs under dark condition by broth microdilution method relative to control; assay type: functional; conditions: ATCC 32264, 48 h, read-out: GI; procedure, shortened: as §3
Cryptococcus neoformans [14] = assay: Growth inhibition of Cryptococcus neoformans ATCC 32264 at 62.5 ug/ml incubated for 48 hrs under dark condition by broth microdilution method relative to control; assay type: functional; conditions: ATCC 32264, 48 h, read-out: GI; procedure, shortened: as §3
Cryptococcus neoformans [15] = assay: Growth inhibition of Cryptococcus neoformans ATCC 32264 at 31.25 ug/ml incubated for 48 hrs under dark condition by broth microdilution method relative to control; assay type: functional; conditions: ATCC 32264, 48 h, read-out: GI; procedure, shortened: as §3
Cryptococcus neoformans [16] = assay: Growth inhibition of Cryptococcus neoformans ATCC 32264 at 15.62 ug/ml incubated for 48 hrs under dark condition by broth microdilution method relative to control; assay type: functional; conditions: ATCC 32264, 48 h, read-out: GI; procedure, shortened: as §3
Cryptococcus neoformans [17] = assay: Growth inhibition of Cryptococcus neoformans ATCC 32264 at 7.8 ug/ml incubated for 48 hrs under dark condition by broth microdilution method relative to control; assay type: functional; conditions: ATCC 32264, 48 h, read-out: GI; procedure, shortened: as §3
Cryptococcus neoformans [18] = assay: Growth inhibition of Cryptococcus neoformans ATCC 32264 at 3.4 ug/ml incubated for 48 hrs under dark condition by broth microdilution method relative to control; assay type: functional; conditions: ATCC 32264, 48 h, read-out: GI
Staphylococcus aureus [19] = assay: Antibacterial activity against methicillin-sensitive Staphylococcus aureus ATCC 25923 after 24 hrs by resazurin dye based microdilution assay; assay type: functional; conditions: ATCC 25923, 24 h; procedure, shortened: as §1
Staphylococcus aureus [20] = assay: Antibacterial activity against methicillin-resistant Staphylococcus aureus ATCC 43300 after 24 hrs by resazurin dye based microdilution assay; assay type: functional; conditions: ATCC 43300, 24 h
Procedure, shortened: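 Broth microdilution in Mueller Hinton broth, inoculum 5 × 10^5 – 8 × 10^5. Compound stocks diluted in MHB with 5% DMSO and 0.1% Tween 80. Incubation 24 h at 35-37 °C. MIC is the lowest concentration with visible growth inhibition and/or by resazurin (1 mg/mL) read-out. Gentamicin as control. Run in duplicate, replicated at least three times.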

Staphylococcus aureus [21] = assay: Antibacterial activity against vancomycin-intermediate Staphylococcus aureus after 24 hrs by resazurin dye based microdilution assay; assay type: functional; procedure, shortened: as §1
Escherichia coli = assay: Antibacterial activity against Escherichia coli ATCC 25922 after 24 hrs by resazurin dye based microdilution assay; assay type: functional; conditions: ATCC 25922, 24 h; procedure, shortened: as §1
Pseudomonas aeruginosa = assay: Antibacterial activity against Pseudomonas aeruginosa ATCC 27853 after 24 hrs by resazurin dye based microdilution assay; assay type: functional; conditions: ATCC 27853, 24 h; procedure, shortened: as §1
Neisseria gonorrhoeae = assay: Antibacterial activity against beta lactamase positive Neisseria gonorrhoeae ATCC 31426 by oxidase test; assay type: functional
Procedure, shortened: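 Agar dilution MIC on GC agar with 1% isovitalex containing increasing compound concentrations. Plates inoculated with about 1×10^4 CFU (5 µL). MIC is the lowest concentration that inhibited growth, with growth confirmed by oxidase test. Run in duplicate, repeated at least three times.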

Plasmodium falciparum = assay: Antiplasmodial activity against chloroquine-sensitive Plasmodium falciparum 3D7 assessed as reduction in parasitic LDH activity after 48 hrs by Malstat reagent based […] method; assay type: functional; conditions: 3D7, 48 h
Procedure, shortened: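 Unsynchronized P. falciparum 3D7 at 0.5% parasitemia and 1% hematocrit in RPMI with 3% Albumax II. Exposed to 100, 25, 6.25 and 1.56 µg/mL for 48 h at 37 °C under 90% N2/5% CO2/5% O2. After three freeze-thaw cycles, LDH measured with Malstat and NBT/PES, 1 h in the dark, read at 650 nm. IC50 by Probit; triplicate, ≥2 experiments.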

U-937 = assay: Cytotoxicity against human U937 cells after 72 hrs by MTT assay; assay type: cell-based; conditions: u-937, 72 h
Procedure, shortened: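 Exponentially growing U-937 at 1 × 10^5 cells/mL in RPMI-1640 with 10% FBS were exposed to 200, 50, 12.5 and 3.125 µg/mL for 72 h at 37 °C, 5% CO2. MTT for 3 h, stopped with isopropanol/SDS, formazan read at 570 nm, blank-corrected. LC50 by Probit from % viability against untreated cells. Triplicate, at least two independent experiments.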

Trypanosoma cruzi = assay: Antitrypanosomal activity against Trypanosoma cruzi Tulahuen intracellular amastigote harboring LacZ infected in human U937 cells after 72 hrs by CPRG/Nonidet reagent based spectrophotometric method; assay type: functional, cell-based; conditions: U-937, 72 h
Procedure, shortened: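 U-937 cells at 2.5 × 10^5 cells/mL in RPMI-1640 with 10% serum and 0.1 µg/mL PMA were infected with β-galactosidase-transfected Tulahuen epimastigotes at 5 parasites per cell. Infected cells were exposed to 50, 12.5, 3.125 and 0.78 µg/mL for 72 h. CPRG (100 uM) and 0.1% Nonidet P-40 were added for 3 h, read at 570 nm. EC50 by Probit. Triplicate, at least two experiments; benznidazole as reference.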

Clc1cc(Cl)cc(N2N=C(c3ccc(Br)cc3)CC2c2cccc(Nc3ccnc4cc(Cl)ccc34)c2)c1 (stereo not given)
MIC (Klebsiella pneumoniae [1]): > 1000 mg/L | MIC (Klebsiella pneumoniae [2]): > 1000 mg/L | EC50 (Leishmania panamensis): 2.77 mg/L (≈ 4.45 µM) | MIC50 (Candida albicans [3]): ≥ 250 mg/L | MIC80 (Candida albicans [3]): ≥ 250 mg/L | MIC50 (Cryptococcus neoformans [4]): ≥ 250 mg/L | MIC80 (Cryptococcus neoformans [4]): ≥ 250 mg/L | inhibition of growth at 250 µg/mL (Candida albicans [5]): 13.7% | inhibition of growth at 125 µg/mL (Candida albicans [6]): 7.23% | inhibition of growth at 62.5 µg/mL (Candida albicans [7]): 4.45% | inhibition of growth at 31.25 µg/mL (Candida albicans [8]): 2.07% | inhibition of growth at 15.62 µg/mL (Candida albicans [9]): 1.92% | inhibition of growth at 7.8 µg/mL (Candida albicans [10]): 1.43% | inhibition of growth at 3.4 µg/mL (Candida albicans [11]): 0% | inhibition of growth at 250 µg/mL (Cryptococcus neoformans [12]): 13.3% | inhibition of growth at 125 µg/mL (Cryptococcus neoformans [13]): 0% | inhibition of growth at 62.5 µg/mL (Cryptococcus neoformans [14]): 0% | inhibition of growth at 31.25 µg/mL (Cryptococcus neoformans [15]): 0% | inhibition of growth at 15.62 µg/mL (Cryptococcus neoformans [16]): 0% | inhibition of growth at 7.8 µg/mL (Cryptococcus neoformans [17]): 0% | inhibition of growth at 3.4 µg/mL (Cryptococcus neoformans [18]): 0% | MIC (Staphylococcus aureus [19]): > 1000 mg/L | MIC (Staphylococcus aureus [20]): > 1000 mg/L | MIC (Staphylococcus aureus [21]): > 1000 mg/L | MIC (Escherichia coli): > 1000 mg/L | MIC (Pseudomonas aeruginosa): > 1000 mg/L | MIC (Neisseria gonorrhoeae): > 1000 mg/L | EC50 (Plasmodium falciparum): 14.4 mg/L (≈ 23.1 µM) | LC50 (U-937): > 200 mg/L | EC50 (Trypanosoma cruzi): 28.3 mg/L (≈ 45.4 µM)

O=CN1N=C(c2ccc(Br)cc2)CC1c1cccc(Nc2ccnc3cc(Cl)ccc23)c1 (stereo not given)
MIC (Klebsiella pneumoniae [1]): > 1000 mg/L | MIC (Klebsiella pneumoniae [2]): > 1000 mg/L | EC50 (Leishmania panamensis): 2.41 mg/L (≈ 4.76 µM) | MIC50 (Candida albicans [3]): 250 mg/L (≈ 494 µM) | MIC80 (Candida albicans [3]): ≥ 250 mg/L | MIC50 (Cryptococcus neoformans [4]): 62.5 mg/L (≈ 124 µM) | MIC80 (Cryptococcus neoformans [4]): 250 mg/L (≈ 494 µM) | inhibition of growth at 250 µg/mL (Candida albicans [5]): 58.7% | inhibition of growth at 125 µg/mL (Candida albicans [6]): 31.4% | inhibition of growth at 62.5 µg/mL (Candida albicans [7]): 25.3% | inhibition of growth at 31.25 µg/mL (Candida albicans [8]): 19.2% | inhibition of growth at 15.62 µg/mL (Candida albicans [9]): 13% | inhibition of growth at 7.8 µg/mL (Candida albicans [10]): 8.36% | inhibition of growth at 3.4 µg/mL (Candida albicans [11]): 5.76% | inhibition of growth at 250 µg/mL (Cryptococcus neoformans [12]): 100% | inhibition of growth at 125 µg/mL (Cryptococcus neoformans [13]): 60.9% | inhibition of growth at 62.5 µg/mL (Cryptococcus neoformans [14]): 53.5% | inhibition of growth at 31.25 µg/mL (Cryptococcus neoformans [15]): 44.5% | inhibition of growth at 15.62 µg/mL (Cryptococcus neoformans [16]): 44.2% | inhibition of growth at 7.8 µg/mL (Cryptococcus neoformans [17]): 39.1% | inhibition of growth at 3.4 µg/mL (Cryptococcus neoformans [18]): 24.2% | MIC (Staphylococcus aureus [19]): > 1000 mg/L | MIC (Staphylococcus aureus [20]): > 1000 mg/L | MIC (Staphylococcus aureus [21]): > 1000 mg/L | MIC (Escherichia coli): > 1000 mg/L | MIC (Pseudomonas aeruginosa): > 1000 mg/L | MIC (Neisseria gonorrhoeae): > 1000 mg/L | EC50 (Plasmodium falciparum): 15.7 mg/L (≈ 31 µM) | LC50 (U-937): 0.6 mg/L (≈ 1.19 µM) | EC50 (Trypanosoma cruzi): 1.24 mg/L (≈ 2.45 µM)
